Measurements published in ChEMBL document CHEMBL4428042, “Discovery and Characterization of a Class of Pyrazole Inhibitors of Bacterial Undecaprenyl Pyrophosphate Synthase” (J Med Chem, 2016).
In brackets after ≈: the same amount, converted by molar mass. Activity calls are given as the source filed them. The rule behind the calls is not given here.

What was measured:
[1] = Inhibition of N-terminal FLAG-tagged and C-terminal SBP-tagged Staphylococcus aureus recombination UppS assessed as reduction in IPP condensation to growing prenyl chain by measuring pyrophosphate production incubated for 30 mins
Staphylococcus aureus [2] = assay: Binding affinity to N-terminal FLAG-tagged and C-terminal SBP-tagged Staphylococcus aureus recombinant UppS expressed in Escherichia coli by affinity selection based ELT screen assay
[3] = target: T1, Ditrans,polycis-undecaprenyl-diphosphate synthase ((2E,6E)-farnesyl-diphosphate specific) (Acinetobacter baumannii, UniProt V5VCK8); assay: Inhibition of hexa-histidine tagged Acinetobacter baumannii UppS expressed in Escherichia coli assessed as reduction in IPP condensation to growing prenyl chain by measuring pyrophosphate production
T1 sequence (V5VCK8 whole entry): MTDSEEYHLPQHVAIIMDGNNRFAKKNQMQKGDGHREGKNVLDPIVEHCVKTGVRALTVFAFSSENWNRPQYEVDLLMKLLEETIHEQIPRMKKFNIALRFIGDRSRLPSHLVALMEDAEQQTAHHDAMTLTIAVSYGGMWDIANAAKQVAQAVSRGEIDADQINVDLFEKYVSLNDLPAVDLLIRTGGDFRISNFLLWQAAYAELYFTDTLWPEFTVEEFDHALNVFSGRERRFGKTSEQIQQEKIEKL

[4] = target: T2, Ditrans,polycis-undecaprenyl-diphosphate synthase ((2E,6E)-farnesyl-diphosphate specific) (Klebsiella pneumoniae, UniProt A0A080SPQ8); assay: Inhibition of hexa-histidine tagged Klebsiella pneumoniae UppS expressed in Escherichia coli assessed as reduction in IPP condensation to growing prenyl chain by measuring pyrophosphate production
T2 sequence (A0A080SPQ8 whole entry): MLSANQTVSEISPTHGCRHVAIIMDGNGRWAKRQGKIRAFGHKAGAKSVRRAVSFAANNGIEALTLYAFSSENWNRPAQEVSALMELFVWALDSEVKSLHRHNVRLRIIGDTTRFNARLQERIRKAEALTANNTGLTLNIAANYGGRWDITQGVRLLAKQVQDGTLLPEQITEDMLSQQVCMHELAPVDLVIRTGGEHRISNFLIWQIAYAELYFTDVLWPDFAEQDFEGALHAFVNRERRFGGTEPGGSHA

[5] = target: T3, Ditrans,polycis-undecaprenyl-diphosphate synthase ((2E,6E)-farnesyl-diphosphate specific) (Pseudomonas aeruginosa (strain ATCC 15692 / DSM 22644 / CIP 104116 / JCM14847 / LMG 12228 / 1C / PRS 101 / PAO1), UniProt Q9HXY2); assay: Inhibition of hexa-histidine tagged Pseudomonas aeruginosa UppS expressed in Escherichia coli assessed as reduction in IPP condensation to growing prenyl chain by measuring pyrophosphate production incubated for 30 mins
T3 sequence (Q9HXY2 whole entry): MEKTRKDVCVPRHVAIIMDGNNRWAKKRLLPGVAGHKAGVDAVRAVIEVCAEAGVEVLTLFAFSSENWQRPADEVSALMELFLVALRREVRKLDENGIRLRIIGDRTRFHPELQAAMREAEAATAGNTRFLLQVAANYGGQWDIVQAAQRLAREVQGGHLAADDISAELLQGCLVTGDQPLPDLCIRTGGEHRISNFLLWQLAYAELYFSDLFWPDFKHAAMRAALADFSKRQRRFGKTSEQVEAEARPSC

Staphylococcus aureus [6] = assay: Binding affinity to N-terminal FLAG-tagged and C-terminal SBP-tagged Staphylococcus aureus recombination UppS assessed change in melting temperature at 10 uM by SYPRO Orange based assay
Staphylococcus aureus [7] = assay: Antibacterial activity against Staphylococcus aureus OXFORD incubated for 18 to 24 hrs by broth microdilution method; format: functional
Staphylococcus aureus [8] = assay: Antibacterial activity against Staphylococcus aureus WCUH29 incubated for 18 to 24 hrs by broth microdilution method; format: functional
Streptococcus pneumoniae [9] = assay: Antibacterial activity against Streptococcus pneumoniae 1629 incubated for 18 to 24 hrs by broth microdilution method; format: functional
Streptococcus pneumoniae [10] = assay: Antibacterial activity against Streptococcus pneumoniae Ery2 incubated for 18 to 24 hrs by broth microdilution method; format: functional
Streptococcus pyogenes = assay: Antibacterial activity against Streptococcus pyogenes 1307006P incubated for 18 to 24 hrs by broth microdilution method; format: functional
Moraxella catarrhalis = assay: Antibacterial activity against Moraxella catarrhalis 1502 incubated for 18 to 24 hrs by broth microdilution method; format: functional
Haemophilus influenzae [11] = assay: Antibacterial activity against Haemophilus influenzae H128 incubated for 18 to 24 hrs by broth microdilution method; format: functional
Haemophilus influenzae [12] = assay: Antibacterial activity against Haemophilus influenzae H128 deficient in AcrA incubated for 18 to 24 hrs by broth microdilution method; format: functional
Klebsiella pneumoniae = assay: Antibacterial activity against Klebsiella pneumoniae 1161486a deficient in tolC incubated for 18 to 24 hrs by broth microdilution method; format: functional
Escherichia coli = assay: Antibacterial activity against Escherichia coli 120 deficient in AcrAB incubated for 18 to 24 hrs by broth microdilution method; format: functional
Pseudomonas aeruginosa = assay: Antibacterial activity against Pseudomonas aeruginosa PAO322 deficient in MexA/B/C/D/E/F incubated for 18 to 24 hrs by broth microdilution method; format: functional
Acinetobacter baumannii = assay: Antibacterial activity against Acinetobacter baumannii ACM1010 incubated for 18 to 24 hrs by broth microdilution method; format: functional
Staphylococcus aureus [13] = assay: Antibacterial activity against Staphylococcus aureus RN4220 transfected with pYH4 in absence of anhydrotetracycline incubated for 18 to 24 hrs by broth microdilution method; format: functional
Staphylococcus aureus [14] = assay: Antibacterial activity against Staphylococcus aureus RN4220 transfected with pYH4 in presence of anhydrotetracycline incubated for 18 to 24 hrs by broth microdilution method; format: functional
Staphylococcus aureus [15] = assay: Antibacterial activity against Staphylococcus aureus RN4220 transfected with pYH4-UppS in absence of anhydrotetracycline incubated for 18 to 24 hrs by broth microdilution method; format: functional
Staphylococcus aureus [16] = assay: Antibacterial activity against Staphylococcus aureus RN4220 transfected with pYH4-UppS in presence of anhydrotetracycline incubated for 18 to 24 hrs by broth microdilution method; format: functional
In short: (§1)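 S. aureus strain carrying an inducible uppS over-expression plasmid, with anhydrotetracycline inducer at 0.1 µg/mL. MIC was compared with the un-induced system and with a plasmid vector control strain.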

Staphylococcus aureus [17] = assay: Antibacterial activity against Staphylococcus aureus RN4220 expressing wild type UppS incubated for 18 to 24 hrs by broth microdilution method; format: functional
Staphylococcus aureus [18] = assay: Antibacterial activity against Staphylococcus aureus RN4220 expressing UppS F103L mutant incubated for 18 to 24 hrs by broth microdilution method; format: functional
In short: (§2)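 S. aureus resistant mutants were isolated from the wild-type laboratory strain in the presence of the pyrazole UppS inhibitor and then tested for MIC.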

Staphylococcus aureus [19] = assay: Antibacterial activity against Staphylococcus aureus RN4220 expressing UppS F148L mutant incubated for 18 to 24 hrs by broth microdilution method; format: functional; in short: as §2
[20] = Cytotoxicity against mouse L5178Y TK+/- suspension cells incubated for 72 hrs by Cell-titer-Glo reagent based assay; settings: read-out: TC50
Staphylococcus aureus [21] = assay: Resistance index, ratio of MIC for antibacterial activity against Staphylococcus aureus RN4220 transfected with pYH4-UppS in presence of anhydrotetracycline to MIC for antibacterial activity against Staphylococcus aureus RN4220 transfected with pYH4-UppS in absence of anhydrotetracycline; format: functional; in short: as §1

| Compound | IC50 [1] [µM] | Activity (Staphylococcus aureus [2]) | IC50 [3] [µM] | IC50 [4] [µM] | IC50 [5] [µM] | ΔTm (Staphylococcus aureus [6]) [°C] | MIC (Staphylococcus aureus [7]) [µg/mL] | MIC (Staphylococcus aureus [8]) [µg/mL] | MIC (Streptococcus pneumoniae [9]) [µg/mL] | MIC (Streptococcus pneumoniae [10]) [µg/mL] | MIC (Streptococcus pyogenes) [µg/mL] | MIC (Moraxella catarrhalis) [µg/mL] | MIC (Haemophilus influenzae [11]) [µg/mL] | MIC (Haemophilus influenzae [12]) [µg/mL] | MIC (Klebsiella pneumoniae) [µg/mL] | MIC (Escherichia coli) [µg/mL] | MIC (Pseudomonas aeruginosa) [µg/mL] | MIC (Acinetobacter baumannii) [µg/mL] | MIC (Staphylococcus aureus [13]) [µg/mL] | MIC (Staphylococcus aureus [14]) [µg/mL] | also measured |
| --- | --- | --- | --- | --- | --- | --- | --- | --- | --- | --- | --- | --- | --- | --- | --- | --- | --- | --- | --- | --- | --- |
| CC(C)Oc1ccc(CN(CCC(N)=O)C(=O)c2cnn(Cc3ccccc3)c2-c2ccc3sccc3c2)cc1 | 0.19 | Active | > 100 | > 100 | > 100 | 8 | 8 (≈ 14.5 µM) | 4 to 8 (≈ 7.24 to 14.5 µM) | 32 to 64 (≈ 57.9 to 116 µM) | 32 to 64 (≈ 57.9 to 116 µM) | 64 (≈ 116 µM) | 8 to 16 (≈ 14.5 to 28.9 µM) | > 128 | 8 to 16 (≈ 14.5 to 28.9 µM) | > 128 | > 128 | > 128 | > 128 | 8 (≈ 14.5 µM) | 8 | MIC (Staphylococcus aureus [15]): 32 µg/mL (≈ 57.9 µM); MIC (Staphylococcus aureus [16]): 64 µg/mL; MIC (Staphylococcus aureus [17]): 8 µg/mL (≈ 14.5 µM); MIC (Staphylococcus aureus [18]): 64 µg/mL (≈ 116 µM); MIC (Staphylococcus aureus [19]): 64 µg/mL (≈ 116 µM); CC50 at 72 h [20]: 25 µM; Ratio (Staphylococcus aureus [21]): 2 |
| C[C@@H](O)[C@H]1C(=O)N2C(C(=O)O)=C(S[C@@H]3CN[C@H](C(=O)N(C)C)C3)[C@H](C)[C@H]12 [MEROPENEM] | – | – | – | – | – | – | 0.125 (≈ 0.326 µM) | 2 (≈ 5.22 µM) | 0.016 (≈ 0.0417 µM) | 0.016 (≈ 0.0417 µM) | ≤ 0.008 | ≤ 0.008 | 0.125 (≈ 0.326 µM) | 0.125 (≈ 0.326 µM) | 0.03 (≈ 0.0782 µM) | 0.03 (≈ 0.0782 µM) | 0.5 (≈ 1.3 µM) | 0.5 (≈ 1.3 µM) | – | – | – |
| Cc1ccc(-c2c(C(=O)N(CCC(N)=O)Cc3ccc(OC(C)C)cc3)cnn2Cc2ccccc2)cc1 | 0.97 | Active | > 100 | > 100 | > 100 | 11 | 32 to 64 (≈ 62.7 to 125 µM) | 32 to 64 (≈ 62.7 to 125 µM) | 128 (≈ 251 µM) | 128 (≈ 251 µM) | 128 (≈ 251 µM) | 32 (≈ 62.7 µM) | > 128 | 32 (≈ 62.7 µM) | > 128 | > 128 | > 128 | > 128 | 64 (≈ 125 µM) | 32 | MIC (Staphylococcus aureus [15]): 128 µg/mL (≈ 251 µM); MIC (Staphylococcus aureus [16]): > 128 µg/mL; CC50 at 72 h [20]: 100 µM |
| O=C(O)c1cn(C2CC2)c2cc(N3CCNCC3)c(F)cc2c1=O [CIPROFLOXACIN] | – | – | – | – | – | – | – | 0.5 (≈ 1.51 µM) | 0.25 (≈ 0.754 µM) | 2 (≈ 6.04 µM) | 0.5 (≈ 1.51 µM) | 0.03 (≈ 0.0905 µM) | ≤ 0.008 | ≤ 0.008 | ≤ 0.008 | ≤ 0.008 | ≤ 0.008 | > 8 | – | – | – |
